Experimental data from ChEMBL document CHEMBL2331542, “Synthesis and in vitro antibacterial activity of quinolone/naphthyridone derivatives containing 3-alkoxyimino-4-(methyl)aminopiperidine scaffolds” (2013).
Values after ≈ are worked out from the molar mass of the structure shown.

The molecules below were run on Escherichia coli (assay: Antibacterial activity against extended-spectrum beta-lactamase-producing Escherichia coli isolate 12-4).
Type: functional
Procedure, shortened: (§1)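 MIC determined in vitro by a standard technique and defined as the lowest compound concentration giving complete inhibition of bacterial growth. The Gram-positive and Gram-negative panels were tested alongside gemifloxacin, levofloxacin and ciprofloxacin reference drugs.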

Question: How did the MIC turn out when CCO/N=C1\CN(c2c(F)cc3c(=O)c(C(=O)O)cn(C4CC4)c3c2F)CCC1NC (stereo unspecified) was run?
Answer: The MIC was 16 µg/mL (≈ 36.8 µM).

Each molecule was assayed on Escherichia coli (assay: Antibacterial activity against extended-spectrum beta-lactamase-producing Escherichia coli isolate 12-2).
Type: functional
Procedure, shortened: as §1

Question: How did the MIC turn out when CCO/N=C1\CN(c2c(F)cc3c(=O)c(C(=O)O)cn(C4CC4)c3c2F)CCC1NC (stereo unspecified) was run?
Answer: Its MIC is > 128 µg/mL.

These molecules were tested on Escherichia coli (assay: Antibacterial activity against extended-spectrum beta-lactamase-producing Escherichia coli isolate 12-1).
Type: functional
Procedure, shortened: as §1

Question: With CCO/N=C1\CN(c2c(F)cc3c(=O)c(C(=O)O)cn(C4CC4)c3c2F)CCC1NC (stereo unspecified) as the molecule, how does the MIC read?
Answer: Its MIC is > 128 µg/mL.

What follows are molecules tested on Escherichia coli (assay: Antibacterial activity against Escherichia coli isolate 12-5).
Type: functional
Procedure, shortened: as §1

Question: With CCO/N=C1\CN(c2c(F)cc3c(=O)c(C(=O)O)cn(C4CC4)c3c2F)CCC1NC (stereo unspecified) as the molecule, how does the MIC read?
Answer: The MIC was > 128 µg/mL.

What follows are molecules tested on Escherichia coli (assay: Antibacterial activity against Escherichia coli isolate 12-4).
Type: functional
Procedure, shortened: as §1

Question: How did the MIC turn out when CCO/N=C1\CN(c2c(F)cc3c(=O)c(C(=O)O)cn(C4CC4)c3c2F)CCC1NC (stereo unspecified) was run?
Answer: Its MIC is > 128 µg/mL.

These molecules were tested on Escherichia coli (assay: Antibacterial activity against Escherichia coli isolate 12-1).
Type: functional
Procedure, shortened: as §1

Question: With CCO/N=C1\CN(c2c(F)cc3c(=O)c(C(=O)O)cn(C4CC4)c3c2F)CCC1NC (stereo unspecified) as the molecule, how does the MIC read?
Answer: Its MIC is 8 µg/mL (≈ 18.4 µM).

The molecules below were run on Escherichia coli (assay: Antibacterial activity against Escherichia coli ATCC 25922).
Type: functional
Procedure, shortened: as §1

Question: With CCO/N=C1\CN(c2c(F)cc3c(=O)c(C(=O)O)cn(C4CC4)c3c2F)CCC1NC (stereo unspecified) as the molecule, how does the MIC read?
Answer: Its MIC is 16 µg/mL (≈ 36.8 µM).

What follows are molecules tested on Streptococcus pneumoniae (assay: Antibacterial activity against Streptococcus pneumoniae isolate 12-5).
Type: functional
Procedure, shortened: as §1

Question: For CCO/N=C1\CN(c2c(F)cc3c(=O)c(C(=O)O)cn(C4CC4)c3c2F)CCC1NC (stereo unspecified), which MIC is on record?
Answer: Its MIC is 1 µg/mL (≈ 2.3 µM).

Each molecule was assayed on Streptococcus pneumoniae (assay: Antibacterial activity against Streptococcus pneumoniae isolate 12-2).
Type: functional
Procedure, shortened: as §1

Question: For CCO/N=C1\CN(c2c(F)cc3c(=O)c(C(=O)O)cn(C4CC4)c3c2F)CCC1NC (stereo unspecified), which MIC is on record?
Answer: The MIC was 0.5 µg/mL (≈ 1.15 µM).

Each molecule was assayed on Staphylococcus epidermidis (assay: Antibacterial activity against methicillin-resistant Staphylococcus epidermidis isolate 12-35).
Type: functional
Procedure, shortened: (§2)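 MIC determined in vitro by standard techniques, defined as the lowest compound concentration giving complete inhibition of bacterial growth. Gemifloxacin, levofloxacin and ciprofloxacin were tested alongside as reference drugs.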

Question: How did the MIC turn out when CCO/N=C1\CN(c2c(F)cc3c(=O)c(C(=O)O)cn(C4CC4)c3c2F)CCC1NC (stereo unspecified) was run?
Answer: Its MIC is 1 µg/mL (≈ 2.3 µM).

These molecules were tested on Staphylococcus epidermidis (assay: Antibacterial activity against methicillin-resistant Staphylococcus epidermidis isolate 12-33).
Type: functional
Procedure, shortened: as §2

Question: Which MIC does the source give for CCO/N=C1\CN(c2c(F)cc3c(=O)c(C(=O)O)cn(C4CC4)c3c2F)CCC1NC (stereo unspecified) here?
Answer: The MIC was 1 µg/mL (≈ 2.3 µM).

Each molecule was assayed on Staphylococcus epidermidis (assay: Antibacterial activity against methicillin-resistant Staphylococcus epidermidis isolate 12-5).
Type: functional
Procedure, shortened: as §2

Question: For CCO/N=C1\CN(c2c(F)cc3c(=O)c(C(=O)O)cn(C4CC4)c3c2F)CCC1NC (stereo unspecified), which MIC is on record?
Answer: The MIC was 1 µg/mL (≈ 2.3 µM).

Each molecule was assayed on Staphylococcus epidermidis (assay: Antibacterial activity against methicillin-sensitive Staphylococcus epidermidis isolate 12-3).
Type: functional
Procedure, shortened: as §1

Question: How did the MIC turn out when CCO/N=C1\CN(c2c(F)cc3c(=O)c(C(=O)O)cn(C4CC4)c3c2F)CCC1NC (stereo unspecified) was run?
Answer: The MIC was 0.5 µg/mL (≈ 1.15 µM).

These molecules were tested on Staphylococcus epidermidis (assay: Antibacterial activity against methicillin-sensitive Staphylococcus epidermidis isolate 12-2).
Type: functional
Procedure, shortened: as §1

Question: CCO/N=C1\CN(c2c(F)cc3c(=O)c(C(=O)O)cn(C4CC4)c3c2F)CCC1NC (stereo unspecified) was tested. Which MIC did it give?
Answer: The MIC was 1 µg/mL (≈ 2.3 µM).

These molecules were tested on Staphylococcus epidermidis (assay: Antibacterial activity against methicillin-sensitive Staphylococcus epidermidis isolate 12-1).
Type: functional
Procedure, shortened: as §1

Question: CCO/N=C1\CN(c2c(F)cc3c(=O)c(C(=O)O)cn(C4CC4)c3c2F)CCC1NC (stereo unspecified) was tested. Which MIC did it give?
Answer: The MIC was 0.5 µg/mL (≈ 1.15 µM).

What follows are molecules tested on Staphylococcus aureus (assay: Antibacterial activity against methicillin-resistant Staphylococcus aureus isolate 12-15).
Type: functional
Procedure, shortened: as §2

Question: CCO/N=C1\CN(c2c(F)cc3c(=O)c(C(=O)O)cn(C4CC4)c3c2F)CCC1NC (stereo unspecified) was tested. Which MIC did it give?
Answer: The MIC was 0.5 µg/mL (≈ 1.15 µM).

The molecules below were run on Staphylococcus aureus (assay: Antibacterial activity against methicillin-resistant Staphylococcus aureus isolate 12-13).
Type: functional
Procedure, shortened: as §2

Question: For CCO/N=C1\CN(c2c(F)cc3c(=O)c(C(=O)O)cn(C4CC4)c3c2F)CCC1NC (stereo unspecified), which MIC is on record?
Answer: The MIC was 0.5 µg/mL (≈ 1.15 µM).

These molecules were tested on Staphylococcus aureus (assay: Antibacterial activity against methicillin-resistant Staphylococcus aureus isolate 12-3).
Type: functional
Procedure, shortened: as §2

Question: CCO/N=C1\CN(c2c(F)cc3c(=O)c(C(=O)O)cn(C4CC4)c3c2F)CCC1NC (stereo unspecified) was tested. Which MIC did it give?
Answer: The MIC was 0.5 µg/mL (≈ 1.15 µM).

What follows are molecules tested on Staphylococcus aureus (assay: Antibacterial activity against methicillin-sensitive Staphylococcus aureus isolate 12-10).
Type: functional
Procedure, shortened: as §1

Question: With CCO/N=C1\CN(c2c(F)cc3c(=O)c(C(=O)O)cn(C4CC4)c3c2F)CCC1NC (stereo unspecified) as the molecule, how does the MIC read?
Answer: The MIC was 0.125 µg/mL (≈ 0.288 µM).

Each molecule was assayed on Staphylococcus aureus (assay: Antibacterial activity against methicillin-sensitive Staphylococcus aureus isolate 12-7).
Type: functional
Procedure, shortened: as §1

Question: How did the MIC turn out when CCO/N=C1\CN(c2c(F)cc3c(=O)c(C(=O)O)cn(C4CC4)c3c2F)CCC1NC (stereo unspecified) was run?
Answer: Its MIC is 128 µg/mL (≈ 295 µM).

These molecules were tested on Staphylococcus aureus (assay: Antibacterial activity against methicillin-sensitive Staphylococcus aureus isolate 12-6).
Type: functional
Procedure, shortened: as §1

Question: Which MIC does the source give for CCO/N=C1\CN(c2c(F)cc3c(=O)c(C(=O)O)cn(C4CC4)c3c2F)CCC1NC (stereo unspecified) here?
Answer: The MIC was 0.5 µg/mL (≈ 1.15 µM).

Each molecule was assayed on Staphylococcus aureus (assay: Antibacterial activity against Staphylococcus aureus […]).
Type: functional
Procedure, shortened: as §1

Question: Which MIC does the source give for CCO/N=C1\CN(c2c(F)cc3c(=O)c(C(=O)O)cn(C4CC4)c3c2F)CCC1NC (stereo unspecified) here?
Answer: Its MIC is 0.5 µg/mL (≈ 1.15 µM).

What follows are molecules tested on Pseudomonas aeruginosa (assay: Antibacterial activity against Pseudomonas aeruginosa isolate 12-2).
Type: functional
Procedure, shortened: as §1

Question: CCO/N=C1\CN(c2c(F)cc3c(=O)c(C(=O)O)cn(C4CC4)c3c2F)CCC1NC (stereo unspecified) was tested. Which MIC did it give?
Answer: The MIC was 16 µg/mL (≈ 36.8 µM).

The molecules below were run on Pseudomonas aeruginosa (assay: Antibacterial activity against Pseudomonas aeruginosa isolate 12-1).
Type: functional
Procedure, shortened: as §1

Question: For CCO/N=C1\CN(c2c(F)cc3c(=O)c(C(=O)O)cn(C4CC4)c3c2F)CCC1NC (stereo unspecified), which MIC is on record?
Answer: Its MIC is 16 µg/mL (≈ 36.8 µM).

The molecules below were run on Pseudomonas aeruginosa (assay: Antibacterial activity against Pseudomonas aeruginosa ATCC 27853).
Type: functional
Procedure, shortened: as §1

Question: CCO/N=C1\CN(c2c(F)cc3c(=O)c(C(=O)O)cn(C4CC4)c3c2F)CCC1NC (stereo unspecified) was tested. Which MIC did it give?
Answer: The MIC was 16 µg/mL (≈ 36.8 µM).

These molecules were tested on Klebsiella pneumoniae (assay: Antibacterial activity against extended-spectrum beta-lactamase-producing Klebsiella pneumoniae isolate 12-4).
Type: functional
Procedure, shortened: as §1

Question: How did the MIC turn out when CCO/N=C1\CN(c2c(F)cc3c(=O)c(C(=O)O)cn(C4CC4)c3c2F)CCC1NC (stereo unspecified) was run?
Answer: The MIC was > 128 µg/mL.

These molecules were tested on Klebsiella pneumoniae (assay: Antibacterial activity against extended-spectrum beta-lactamase-producing Klebsiella pneumoniae isolate 12-2).
Type: functional
Procedure, shortened: as §1

Question: How did the MIC turn out when CCO/N=C1\CN(c2c(F)cc3c(=O)c(C(=O)O)cn(C4CC4)c3c2F)CCC1NC (stereo unspecified) was run?
Answer: Its MIC is 16 µg/mL (≈ 36.8 µM).

The molecules below were run on Klebsiella pneumoniae (assay: Antibacterial activity against extended-spectrum beta-lactamase-producing Klebsiella pneumoniae isolate 12-1).
Type: functional
Procedure, shortened: as §1

Question: CCO/N=C1\CN(c2c(F)cc3c(=O)c(C(=O)O)cn(C4CC4)c3c2F)CCC1NC (stereo unspecified) was tested. Which MIC did it give?
Answer: Its MIC is 16 µg/mL (≈ 36.8 µM).

These molecules were tested on Klebsiella pneumoniae (assay: Antibacterial activity against Klebsiella pneumoniae isolate 12-4).
Type: functional
Procedure, shortened: as §1

Question: Which MIC does the source give for CCO/N=C1\CN(c2c(F)cc3c(=O)c(C(=O)O)cn(C4CC4)c3c2F)CCC1NC (stereo unspecified) here?
Answer: The MIC was 1 µg/mL (≈ 2.3 µM).

What follows are molecules tested on Klebsiella pneumoniae (assay: Antibacterial activity against Klebsiella pneumoniae isolate 12-2).
Type: functional
Procedure, shortened: as §1

Question: With CCO/N=C1\CN(c2c(F)cc3c(=O)c(C(=O)O)cn(C4CC4)c3c2F)CCC1NC (stereo unspecified) as the molecule, how does the MIC read?
Answer: Its MIC is 1 µg/mL (≈ 2.3 µM).

Each molecule was assayed on Klebsiella pneumoniae (assay: Antibacterial activity against Klebsiella pneumoniae isolate 12-1).
Type: functional
Procedure, shortened: as §1

Question: With CCO/N=C1\CN(c2c(F)cc3c(=O)c(C(=O)O)cn(C4CC4)c3c2F)CCC1NC (stereo unspecified) as the molecule, how does the MIC read?
Answer: The MIC was 2 µg/mL (≈ 4.6 µM).
